What was measured:
[1] = LDH release cytotoxicity assay; type: cell-based; details: human, U937 cells
Procedure, shortened: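 U937 cells were plated in 96-well format and given various test compound concentrations, with Triton X100 as positive cytotoxicity control, for 4 h at 37 °C. Plates were spun 5 min at 1000 RPM, and supernatant was moved to a fresh plate with LDH detection reagent for 10 min at room temperature in the dark. Optical density was then read, and half-maximal concentration was derived from the doses.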

U937 cells = assay: CellTiter-Glo Luminescent cell viability assay; type: cell-based, human; details: for inhibition at 25 µM / inhibition at 50 µM / inhibition at 100 µM / inhibition at 200 µM: Homo sapiens, U-937, 72 h, read-out: Percent inhibition at different concentrations of compounds (antiproliferative); for Percent inhibition at different concentrations of compounds (antiproliferative): U937 cells, 72 h, relative to Mitomycin C = 100%
Procedure, shortened: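 Human myeloid leukaemia U937 cells exposed to a range of test compound concentrations for 72 h, with Mitomycin C as positive control and DMSO diluent as negative control. CellTiter-Glo reagent added at an equal volume to the medium, mixed 2 min for lysis, then held 10 min at room temperature before luminescence was read. Viability was computed as RLU test ×100/RLU control. Half-maximal inhibitory concentration was fitted from the dose series.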

| Compound | inhibition at 4 h, 12.5 µM [1] | inhibition at 4 h, 25 µM [1] | inhibition at 4 h, 50 µM [1] | inhibition at 4 h, 100 µM [1] | inhibition at 25 µM (U937 cells) | inhibition at 50 µM (U937 cells) | inhibition at 100 µM (U937 cells) | inhibition at 200 µM (U937 cells) | Percent inhibition at different concentrations of compounds (antiproliferative) (U937 cells; 25 μM) | Percent inhibition at different concentrations of compounds (antiproliferative) (U937 cells; 50 μM) | Percent inhibition at different concentrations of compounds (antiproliferative) (U937 cells; 100 μM) | Percent inhibition at different concentrations of compounds (antiproliferative) (U937 cells; 200 μM) |
| --- | --- | --- | --- | --- | --- | --- | --- | --- | --- | --- | --- | --- |
| COC(=O)COc1cccc(NC(=O)C2(c3ccccc3)CC2)c1 [Compound 8a, Methyl 2-(3-(1-phenylcyclopropane-1-carboxamido)phenoxy)acetate] | -1% | 2% | 2% | 1% | 28% | 28% | 102% | 100% |  |  |  |  |
| COC(=O)COc1ccc(NC(=O)C2(c3ccccc3)CC2)cc1 [Compound 8b, Methyl 2-(4-(1-phenylcyclopropane-1-carboxamido)phenoxy)acetate] | -2% | -3% | -2% | -2% | 41% | 44% | 102% | 101% |  |  |  |  |
| COC(=O)COc1ccc(NC(=O)C2(c3ccccc3)CC2)c(C)c1 [Compound 8c, Methyl 2-(3-methyl-4-(1-phenylcyclopropane-1-carboxamido)phenoxy)acetate] | 0% | -1% | 0% | -1% | 37% | 63% | 102% | 101% |  |  |  |  |
| COC(=O)COc1ccc(NC(=O)C2(c3ccccc3)CC2)cc1Br [Compound 8d, Methyl 2-(2-bromo-4-(1-phenylcyclopropane-1-carboxamido)phenoxy)acetate] | -1% | 0% | 3% | -3% | 15% | 24% | 100% | 101% |  |  |  |  |
| COC(=O)COc1cccc(NC(=O)C2(c3cccc(C)c3)CC2)c1 [Compound 8e, Methyl 2-(3-(1-(m-tolyl)cyclopropane-1-carboxamido)phenoxy)acetate] | -3% | -4% | -1% | -1% | 46% | 45% | 59% | 101% |  |  |  |  |
| COC(=O)COc1ccc(NC(=O)C2(c3cccc(C)c3)CC2)cc1 [Compound 8f, Methyl 2-(4-(1-(m-tolyl)cyclopropane-1-carboxamido)phenoxy)acetate] | -1% | -1% | 0% | 0% | 34% | 36% | 32% | 100% |  |  |  |  |
| COC(=O)COc1ccc(NC(=O)C2(c3cccc(C)c3)CC2)c(C)c1 [Compound 8g, Methyl 2-(3-methyl-4-(1-(m-tolyl)cyclopropane-1-carboxamido)phenoxy)acetate] | 0% | 0% | 1% | 0% | 18% | 25% | 89% | 100% |  |  |  |  |
| COC(=O)COc1cccc(NC(=O)C2(c3ccc(OC)cc3)CC2)c1 [Compound 8h, Methyl 2-(3-(1-(4-methoxyphenyl)cyclopropane-1-carboxamido)phenoxy)acetate] | 0% | 3% | 0% | -2% | 17% | 80% | 98% | 100% |  |  |  |  |
| COC(=O)COc1ccc(NC(=O)C2(c3ccc(OC)cc3)CC2)cc1 [Compound 8i, Methyl 2-(4-(1-(4-methoxyphenyl)cyclopropane-1-carboxamido)phenoxy)acetate] | -3% | 0% | -2% | -2% | 28% | 38% | 80% | 101% |  |  |  |  |
| COC(=O)COc1ccc(NC(=O)C2(c3ccc(F)cc3)CC2)cc1 [Compound 8j, Methyl 2-(4-(1-(4-fluorophenyl)cyclopropane-1-carboxamido)phenoxy)acetate] | 0% | -1% | -2% | -1% | -12% | 39% | 76% | 101% |  |  |  |  |
| COC(=O)COc1ccc(NC(=O)C2(c3ccc(F)cc3)CC2)c(C)c1 [Compound 8k, Methyl 2-(4-(1-(4-fluorophenyl)cyclopropane-1-carboxamido)-3-methylphenoxy)acetate] | 0% | 0% | -1% | 4% | 32% | 74% | 101% | 102% |  |  |  |  |
| COC(=O)COc1cccc(NC(=O)C2(c3ccc(Cl)cc3)CC2)c1 [Compound 8l, Methyl 2-(3-(1-(4-chlorophenyl)cyclopropane-1-carboxamido)phenoxy)acetate] | -1% | -1% | 0% | 2% | 63% | 96% | 101% | 102% |  |  |  |  |
| COC(=O)COc1ccc(NC(=O)C2(c3ccc(Cl)cc3)CC2)cc1 [Compound 8m, Methyl 2-(4-(1-(4-chlorophenyl)cyclopropane-1-carboxamido)phenoxy)acetate] | -1% | 1% | 1% | 0% | 39% | 49% | 99% | 101% |  |  |  |  |
| COC(=O)COc1ccc(NC(=O)C2(c3ccc(Cl)cc3)CC2)c(C)c1 [Compound 8n, Methyl 2-(4-(1-(4-chlorophenyl)cyclopropane-1-carboxamido)-3-methylphenoxy)acetate] | 0% | -1% | 1% | -1% | 28% | 33% | 101% | 101% |  |  |  |  |
| COC(=O)COc1ccc(NC(=O)C2(c3ccc(Cl)cc3)CC2)cc1Br [Compound 8o, Methyl 2-(2-bromo-4-(1-(4-chlorophenyl)cyclopropane-1-carboxamido)phenoxy)acetate] | 0% | -2% | -2% | -4% | 52% | 77% | 102% | 102% |  |  |  |  |
| COC(=O)COc1cccc(NC(=O)C2(c3cccc(Br)c3)CC2)c1 [Compound 8p, Methyl 2-(3-(1-(3-bromophenyl)cyclopropane-1-carboxamido)phenoxy)acetate] | 0% | -1% | 0% | 0% | 37% | 60% | 101% | 102% |  |  |  |  |
| COC(=O)COc1ccc(NC(=O)C2(c3cccc(Br)c3)CC2)c(C)c1 [Compound 8r, Methyl 2-(4-(1-(3-bromophenyl)cyclopropane-1-carboxamido)-3-methylphenoxy)acetate] | -1% | -1% | 1% | -2% | 27% | 84% | 100% | 101% |  |  |  |  |
| COC(=O)COc1ccc(NC(=O)C2(c3ccc(Cl)c(Cl)c3)CC2)cc1 [Compound 8s, Methyl 2-(4-(1-(3,4-dichlorophenyl)cyclopropane-1-carboxamido)phenoxy)acetate] | 4% | 0% | -1% | 0% | 40% | 64% | 102% | 102% |  |  |  |  |
| Methyl 2-(4-(1-(3-bromophenyl)cyclopropane-1-carboxamido)-3-methylphenoxy)acetate [Compound 8q] |  |  |  |  |  |  |  |  | 26% | 45% | 102% | 102% |

From publication PMC9898299 (Heliyon, 2023)
